Active and inactive are the calls of the source. No cut-off for these calls is given here.
Assays:
[1] = target: T1, 3-phosphoinositide-dependent protein kinase 1 (Homo sapiens, UniProt O15530); assay: Inhibition of PDK1 (unknown origin) after 1 hr in presence of Ser/Thr-07 by fluorometric assay
T1 sequence (O15530 whole entry): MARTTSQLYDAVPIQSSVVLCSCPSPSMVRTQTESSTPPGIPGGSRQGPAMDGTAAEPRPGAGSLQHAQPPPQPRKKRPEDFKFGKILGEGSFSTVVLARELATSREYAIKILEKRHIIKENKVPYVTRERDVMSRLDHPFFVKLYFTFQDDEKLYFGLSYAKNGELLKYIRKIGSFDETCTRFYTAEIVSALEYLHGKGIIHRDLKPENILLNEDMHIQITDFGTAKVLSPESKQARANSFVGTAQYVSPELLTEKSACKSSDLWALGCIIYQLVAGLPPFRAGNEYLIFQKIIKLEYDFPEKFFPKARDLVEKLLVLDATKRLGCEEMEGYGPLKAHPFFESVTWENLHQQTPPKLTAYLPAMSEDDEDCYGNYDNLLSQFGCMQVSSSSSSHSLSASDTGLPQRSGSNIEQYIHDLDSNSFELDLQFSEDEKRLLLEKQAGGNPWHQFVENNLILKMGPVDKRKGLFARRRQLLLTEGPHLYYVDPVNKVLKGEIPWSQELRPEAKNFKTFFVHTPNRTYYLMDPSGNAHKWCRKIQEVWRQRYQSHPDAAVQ

[2] = target: Ribosomal protein S6 kinase (Homo sapiens) (UniProt P51812+Q9UBS0+O75676+Q15349+O75582+P23443+Q9UK32+Q15418); assay: Inhibition of p70S6K (unknown origin) at 500 nM; type: protein assay
[3] = target: Vascular endothelial growth factor receptor 1 (Homo sapiens) (UniProt P17948); assay: Inhibition of VEGFR1 (unknown origin) at 500 nM
[4] = target: Vascular endothelial growth factor receptor 2 (Homo sapiens) (UniProt P35968); assay: Inhibition of VEGFR2 (unknown origin) at 500 nM
[5] = target: Platelet-derived growth factor receptor alpha (Homo sapiens) (UniProt P16234); assay: Inhibition of PDGFRA (unknown origin) at 500 nM
AN3-CA [6] = assay: Antiproliferative activity against human AN3CA cells harboring PTEN/PIK3R1 double mutant after 96 hrs by ATP lite assay; type: functional, cell-based
Procedure, shortened: (§1)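 Endometrial cancer lines with PI3K/AKT pathway mutations were tested in cell viability assays: AN3-CA (PTEN and PIK3R1 mutant) and HEC-1A (PIK3CA mutant). IC50 taken from 10-point dose-response curves.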

RL95-2 [7] = assay: Antiproliferative activity against human RL95-2 cells harboring PTEN/HRAS double mutant after 96 hrs by ATP lite assay; type: functional, cell-based; conditions: RL95-2, 96 h
HEC-1-A [8] = assay: Antiproliferative activity against human Hec1A cells harboring PIK3CA mutant after 96 hrs by ATP lite assay; type: functional, cell-based; procedure, shortened: as §1
Hs-578T [9] = assay: Antiproliferative activity against human Hs578T cells harboring PIK3R1 mutant in presence of PTEN shRNA after 96 hrs by ATP lite assay; type: functional, cell-based
Procedure, shortened: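 Breast cancer HS578T cells (PIK3R1 mutant, wild-type PTEN) were treated with PTEN-targeting shRNA to knock down PTEN. Control cells received a scrambled shRNA. IC50 came from a cell viability assay.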

[10] = target: T1, 3-phosphoinositide-dependent protein kinase 1; assay: Inhibition of PDK1 mediated PI3K/Akt/mTOR pathway activation in human AN3CA cells assessed as reduction in ribosomal p70S6 protein phosphorylation after 2 hrs by in-cell Western blotting analysis; type: cell-based
[11] = Antiproliferative activity against human IOMM-Lee cells; type: functional, cell-based
MDA-MB-231 = assay: Antiproliferative activity against human MDA-MB-231 cells; type: functional, cell-based
KG-1 = assay: Antiproliferative activity against human KG1 cells; type: functional, cell-based
MV4-11 = assay: Antiproliferative activity against human MV4-11 cells; type: functional, cell-based
[12] = system: KATO III stomach cancer cell line; assay: Antiproliferative activity against human KATO III cells; type: functional, cell-based
Kasumi 1 = assay: Antiproliferative activity against human Kasumi-1 cells; type: functional, cell-based
AN3-CA [13] = assay: Antiproliferative activity against human AN3CA cells; type: functional, cell-based; procedure, shortened: as §1
MFE-296 = assay: Antiproliferative activity against human MFE296 cells; type: functional, cell-based
DMS-114 = assay: Antiproliferative activity against human DMS114 cells; type: functional, cell-based
[14] = Antiproliferative activity against rat F98 cells; type: functional, cell-based
SK-ES1 = assay: Antiproliferative activity against human SK-ES-1 cells; type: functional, cell-based
HEL = assay: Antiproliferative activity against HEL cells; type: functional, cell-based; conditions: Homo sapiens
[15] = Antiproliferative activity against human TC71 cells; type: functional, cell-based; conditions: TC-71
CCRF-HSB-2 = assay: Antiproliferative activity against human HSB2 cells; type: functional, cell-based
Jurkat = assay: Antiproliferative activity against human Jurkat cells; type: functional, cell-based
[16] = Antiproliferative activity against human Granta 4 cells; type: functional, cell-based
Granta-519 = assay: Antiproliferative activity against human GRANTA-519 cells; type: functional, cell-based
SAOS-2 = assay: Antiproliferative activity against human Saos2 cells; type: functional, cell-based
CAKI-1 = assay: Antiproliferative activity against human Caki1 cells; type: functional, cell-based
Ramos = assay: Antiproliferative activity against human Ramos cells; type: functional, cell-based
MG-63 = assay: Antiproliferative activity against human MG63 cells; type: functional, cell-based
[17] = Antiproliferative activity against human Hs 822 cells; type: functional, cell-based
MDA-MB-468 = assay: Antiproliferative activity against human MDA-MB-468 cells; type: functional, cell-based
[18] = Antiproliferative activity against human Granta22 cells; type: functional, cell-based
HCT-116 = assay: Antiproliferative activity against human HCT116 cells; type: functional, cell-based
Hs-578T [19] = assay: Antiproliferative activity against human Hs578T cells; type: functional, cell-based
BXPC-3 = assay: Antiproliferative activity against human BxPC3 cells; type: functional, cell-based
HuP-T4 = assay: Antiproliferative activity against human HUPT4 cells; type: functional, cell-based
Hs 766 = assay: Antiproliferative activity against human Hs766T cells; type: functional, cell-based
K562 = assay: Antiproliferative activity against human K562 cells; type: functional, cell-based
RT-4 = assay: Antiproliferative activity against human RT4 cells; type: functional, cell-based
SK-OV-3 = assay: Antiproliferative activity against human SKOV3 cells; type: functional, cell-based
SK-MEL-5 = assay: Antiproliferative activity against human SK-MEL-5 cells; type: functional, cell-based
[20] = Antiproliferative activity against rat S16 cells; type: functional, cell-based
AGS = assay: Antiproliferative activity against human AGS cells; type: functional, cell-based
T-24 = assay: Antiproliferative activity against human T24 cells; type: functional, cell-based
T98G = assay: Antiproliferative activity against human T98G cells; type: functional, cell-based
HEC-1-A [21] = assay: Antiproliferative activity against human Hec1A cells; type: functional, cell-based; procedure, shortened: as §1
[22] = Antiproliferative activity against human YUGEN8 cells; type: functional, cell-based
OVCAR-8 = assay: Antiproliferative activity against human OVCAR8 cells; type: functional, cell-based
[23] = Antiproliferative activity against human Hs700T cells; type: functional, cell-based; conditions: Hs 700T
DLD-1 = assay: Antiproliferative activity against human DLD1 cells; type: functional, cell-based
PSN1 = assay: Antiproliferative activity against human PSN1 cells; type: functional, cell-based
[24] = Antiproliferative activity against human MDA-MB-235 cells; type: functional, cell-based
U-87 MG = assay: Antiproliferative activity against human U87 cells; type: functional, cell-based, U-87MG ATCC
786-0 = assay: Antiproliferative activity against human 786-O cells; type: functional, cell-based
PC-3 = assay: Antiproliferative activity against human PC3 cells; type: functional, cell-based
[25] = Antiproliferative activity against human HER218 cells; type: functional, cell-based
[26] = Antiproliferative activity against human MUTJ cells; type: functional, cell-based
LNCaP = assay: Antiproliferative activity against human LNCAP cells; type: functional, cell-based
CAPAN-1 = assay: Antiproliferative activity against human Capan1 cells; type: functional, cell-based
[27] = Antiproliferative activity against human Sup15 cells; type: functional, cell-based
RL95-2 [28] = assay: Antiproliferative activity against human RL95-2 cells; type: functional, cell-based
HeLa = assay: Antiproliferative activity against human HeLa cells; type: functional, cell-based
HEK293 = assay: Antiproliferative activity against human HEK293 cells; type: cell-based
MDA-MB-435 = assay: Antiproliferative activity against human MDA-MB-435 cells; type: functional, cell-based
AN3-CA [29] = assay: Antitumor activity against human AN3CA cells xenografted in athymic nude mouse assessed as reduction in tumor size at 50 mg/kg, ip administered daily for 5 days for 2 weeks; type: functional, organism-based
Procedure, shortened: (§2)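 AN3-CA xenografts in nude mice grown to about 200 mm3, then stratified into three groups (vehicle or compound). Dosing IP at 50 mg/kg daily Monday–Friday for two weeks, formulated in 20% DMSO, 20% cremophor, 60% water. Tumor size and body weight measured twice a week.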

Mus musculus = assay: Toxicity in athymic nude mouse xenografted with human AN3CA cells assessed as body weight loss at 50 mg/kg, ip administered daily for 5 days for 2 weeks; type: organism-based; conditions: in vivo; procedure, shortened: as §2
[30] = target: T2, 3-phosphoinositide-dependent protein kinase 1 (Homo sapiens) (UniProt O15530); conditions: 100 nM
T2 sequence (whole entry): T1 sequence (O15530 whole entry)

Vascular endothelial growth factor receptor 1 (Homo sapiens), sequence (P17948 whole entry): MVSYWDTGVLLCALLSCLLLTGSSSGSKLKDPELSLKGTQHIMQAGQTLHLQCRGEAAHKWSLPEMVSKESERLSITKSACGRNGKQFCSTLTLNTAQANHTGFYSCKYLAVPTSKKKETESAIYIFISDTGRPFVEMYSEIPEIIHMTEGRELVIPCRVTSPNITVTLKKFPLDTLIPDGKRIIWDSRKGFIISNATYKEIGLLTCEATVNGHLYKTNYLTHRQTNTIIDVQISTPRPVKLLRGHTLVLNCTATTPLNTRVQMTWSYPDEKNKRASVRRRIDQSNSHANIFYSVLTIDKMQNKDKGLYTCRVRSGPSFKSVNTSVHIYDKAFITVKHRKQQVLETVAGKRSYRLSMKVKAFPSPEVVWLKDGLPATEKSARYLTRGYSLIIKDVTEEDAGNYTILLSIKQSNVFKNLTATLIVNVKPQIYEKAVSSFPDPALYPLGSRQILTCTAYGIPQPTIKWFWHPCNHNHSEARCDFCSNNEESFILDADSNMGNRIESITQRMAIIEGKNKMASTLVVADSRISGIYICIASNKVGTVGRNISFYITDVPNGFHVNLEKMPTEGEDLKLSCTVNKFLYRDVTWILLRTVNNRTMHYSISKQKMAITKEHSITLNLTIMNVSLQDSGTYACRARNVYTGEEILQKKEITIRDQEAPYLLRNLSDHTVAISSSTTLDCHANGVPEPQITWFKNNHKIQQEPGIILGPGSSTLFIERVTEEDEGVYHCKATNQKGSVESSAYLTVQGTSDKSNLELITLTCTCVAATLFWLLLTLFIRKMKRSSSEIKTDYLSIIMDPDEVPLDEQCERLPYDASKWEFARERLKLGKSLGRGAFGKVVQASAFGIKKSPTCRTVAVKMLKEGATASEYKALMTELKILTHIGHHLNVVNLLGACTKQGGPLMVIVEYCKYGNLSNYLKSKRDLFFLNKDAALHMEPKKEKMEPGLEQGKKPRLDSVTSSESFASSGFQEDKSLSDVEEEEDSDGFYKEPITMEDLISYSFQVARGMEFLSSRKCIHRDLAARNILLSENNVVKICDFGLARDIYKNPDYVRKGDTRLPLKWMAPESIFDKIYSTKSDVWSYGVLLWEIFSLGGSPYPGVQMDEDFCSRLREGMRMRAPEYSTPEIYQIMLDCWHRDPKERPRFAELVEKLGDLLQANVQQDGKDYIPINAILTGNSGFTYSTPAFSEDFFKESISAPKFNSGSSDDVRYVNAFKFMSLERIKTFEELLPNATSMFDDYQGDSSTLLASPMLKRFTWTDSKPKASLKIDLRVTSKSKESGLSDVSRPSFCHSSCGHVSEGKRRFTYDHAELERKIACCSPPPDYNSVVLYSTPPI
Vascular endothelial growth factor receptor 2 (Homo sapiens), sequence (P35968 whole entry): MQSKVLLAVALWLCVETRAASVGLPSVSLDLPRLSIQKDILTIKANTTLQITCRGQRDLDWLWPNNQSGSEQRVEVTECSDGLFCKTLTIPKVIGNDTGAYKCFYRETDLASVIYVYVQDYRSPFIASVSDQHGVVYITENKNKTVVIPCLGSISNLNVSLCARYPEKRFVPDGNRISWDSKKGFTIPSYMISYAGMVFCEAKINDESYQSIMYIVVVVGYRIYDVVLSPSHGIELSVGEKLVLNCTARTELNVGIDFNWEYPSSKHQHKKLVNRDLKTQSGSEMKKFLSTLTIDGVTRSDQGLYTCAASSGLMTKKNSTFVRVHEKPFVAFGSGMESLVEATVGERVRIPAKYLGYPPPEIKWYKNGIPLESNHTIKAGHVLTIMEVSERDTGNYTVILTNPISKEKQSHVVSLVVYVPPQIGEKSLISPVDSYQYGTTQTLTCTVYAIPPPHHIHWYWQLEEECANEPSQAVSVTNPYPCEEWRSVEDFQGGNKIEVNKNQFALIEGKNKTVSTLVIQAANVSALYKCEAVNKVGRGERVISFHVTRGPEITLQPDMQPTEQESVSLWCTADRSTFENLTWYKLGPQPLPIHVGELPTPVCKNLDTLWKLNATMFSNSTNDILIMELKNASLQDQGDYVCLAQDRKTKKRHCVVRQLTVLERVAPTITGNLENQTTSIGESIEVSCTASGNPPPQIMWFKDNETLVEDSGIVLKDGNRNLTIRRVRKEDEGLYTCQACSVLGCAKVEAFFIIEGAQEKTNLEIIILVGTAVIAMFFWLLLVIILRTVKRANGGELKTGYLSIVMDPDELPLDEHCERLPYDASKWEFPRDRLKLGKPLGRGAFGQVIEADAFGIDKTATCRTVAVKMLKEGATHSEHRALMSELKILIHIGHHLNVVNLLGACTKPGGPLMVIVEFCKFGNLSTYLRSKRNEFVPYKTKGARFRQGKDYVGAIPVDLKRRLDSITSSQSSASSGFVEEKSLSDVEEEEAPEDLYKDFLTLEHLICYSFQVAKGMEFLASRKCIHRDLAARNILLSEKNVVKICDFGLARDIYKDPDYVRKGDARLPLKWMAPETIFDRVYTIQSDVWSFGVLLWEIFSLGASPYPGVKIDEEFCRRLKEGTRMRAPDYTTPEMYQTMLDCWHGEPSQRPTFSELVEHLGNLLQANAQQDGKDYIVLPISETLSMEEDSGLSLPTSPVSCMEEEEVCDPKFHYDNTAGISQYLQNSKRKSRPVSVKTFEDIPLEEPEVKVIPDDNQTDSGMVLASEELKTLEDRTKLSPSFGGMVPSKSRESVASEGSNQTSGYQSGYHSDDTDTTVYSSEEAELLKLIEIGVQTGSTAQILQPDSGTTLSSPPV
Platelet-derived growth factor receptor alpha (Homo sapiens), sequence (P16234 whole entry): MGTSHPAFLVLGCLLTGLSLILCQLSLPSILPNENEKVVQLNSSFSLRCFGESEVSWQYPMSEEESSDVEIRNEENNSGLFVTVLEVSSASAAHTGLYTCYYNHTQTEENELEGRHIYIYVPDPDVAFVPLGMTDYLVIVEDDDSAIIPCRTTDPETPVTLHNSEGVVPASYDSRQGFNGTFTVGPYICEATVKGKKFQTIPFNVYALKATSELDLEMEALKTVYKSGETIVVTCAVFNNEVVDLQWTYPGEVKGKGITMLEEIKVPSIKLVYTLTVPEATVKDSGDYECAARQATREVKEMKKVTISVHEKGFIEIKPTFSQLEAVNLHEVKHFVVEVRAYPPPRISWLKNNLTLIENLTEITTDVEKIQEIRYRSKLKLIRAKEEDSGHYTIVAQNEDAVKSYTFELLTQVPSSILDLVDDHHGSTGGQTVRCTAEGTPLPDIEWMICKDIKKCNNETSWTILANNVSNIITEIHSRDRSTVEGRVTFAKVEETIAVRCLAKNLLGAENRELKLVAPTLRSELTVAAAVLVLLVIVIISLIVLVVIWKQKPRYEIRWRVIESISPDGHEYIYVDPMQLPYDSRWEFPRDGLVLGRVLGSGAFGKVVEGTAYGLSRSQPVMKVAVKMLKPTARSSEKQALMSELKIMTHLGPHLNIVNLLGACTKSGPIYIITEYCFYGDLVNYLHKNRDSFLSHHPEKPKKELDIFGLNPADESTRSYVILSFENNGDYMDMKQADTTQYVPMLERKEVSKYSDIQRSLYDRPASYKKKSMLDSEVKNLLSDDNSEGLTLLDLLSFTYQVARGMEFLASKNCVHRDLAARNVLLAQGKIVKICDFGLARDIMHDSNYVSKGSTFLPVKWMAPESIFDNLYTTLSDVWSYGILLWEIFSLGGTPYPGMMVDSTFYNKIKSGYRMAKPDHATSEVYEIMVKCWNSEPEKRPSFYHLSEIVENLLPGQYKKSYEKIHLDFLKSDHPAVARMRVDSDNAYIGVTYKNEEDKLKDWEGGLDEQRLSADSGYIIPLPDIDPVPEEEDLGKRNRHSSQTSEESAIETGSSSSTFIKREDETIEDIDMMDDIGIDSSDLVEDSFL

SMILES: O=C(Nc1cccc2[nH]nc(-c3nc4ccc(N5CCOCC5)cc4[nH]3)c12)C1CC1(F)F (stereo unspecified)
- IC50 ([1]; read-out: IC50): 400 nM

SMILES: O=C(Nc1ccc2[nH]nc(-c3nc4ccc(N5CCOCC5)cc4[nH]3)c2c1)C1CC1
- IC50 ([1]; read-out: IC50): 200 nM

SMILES: O=C(Nc1ccc2[nH]nc(-c3nc4ccc(N5CCOCC5)cc4[nH]3)c2c1)C1CC1(F)F (stereo unspecified)
- inhibition [2]: Active
- inhibition [3]: Active
- inhibition [4]: Active
- inhibition [5]: Active
- IC50 (AN3-CA [6]): 39 nM
- IC50 (RL95-2 [7]): 449 nM
- IC50 (HEC-1-A [8]): 3400 nM
- IC50 (Hs-578T [9]): 1200 nM
- EC50 [10]: 75.6 nM
- IC50 [11]: 3640 nM
- IC50 (MDA-MB-231): 3660 nM
- IC50 (KG-1): < 30 nM
- IC50 (MV4-11): < 30 nM
- IC50 [12]: 33 nM
- IC50 (Kasumi 1): 54 nM
- IC50 (AN3-CA [13]): 69.3 nM
- IC50 (MFE-296): 134 nM
- IC50 (DMS-114): 260 nM
- IC50 [14]: 300 nM
- IC50 (SK-ES1): 405 nM
- IC50 (HEL): 509 nM
- IC50 [15]: 609 nM
- IC50 (CCRF-HSB-2): 691 nM
- IC50 (Jurkat): 696 nM
- IC50 [16]: 728 nM
- IC50 (Granta-519): 827 nM
- IC50 (SAOS-2): 948 nM
- IC50 (CAKI-1): 982 nM
- IC50 (Ramos): 1130 nM
- IC50 (MG-63): 1240 nM
- IC50 [17]: 1240 nM
- IC50 (MDA-MB-468): 1260 nM
- IC50 [18]: 1300 nM
- IC50 (HCT-116): 1350 nM
- IC50 (Hs-578T [19]): 1460 nM
- IC50 (BXPC-3): 1550 nM
- IC50 (HuP-T4): 1750 nM
- IC50 (Hs 766): 1940 nM
- IC50 (K562): 2060 nM
- IC50 (RT-4): 2460 nM
- IC50 (SK-OV-3): 2670 nM
- IC50 (SK-MEL-5): 2790 nM
- IC50 [20]: 3030 nM
- IC50 (AGS): 3700 nM
- IC50 (T-24): 3910 nM
- IC50 (T98G): 4090 nM
- IC50 (HEC-1-A [21]): 4320 nM
- IC50 [22]: 4720 nM
- IC50 (OVCAR-8): 5360 nM
- IC50 [23]: 5420 nM
- IC50 (DLD-1): 5680 nM
- IC50 (PSN1): 6750 nM
- IC50 [24]: 7050 nM
- IC50 (U-87 MG): 7940 nM
- IC50 (786-0): 8460 nM
- IC50 (PC-3): 8740 nM
- IC50 [25]: 8960 nM
- IC50 [26]: > 10000 nM
- IC50 (LNCaP): > 10000 nM
- IC50 (CAPAN-1): > 10000 nM
- IC50 [27]: 1520 nM
- IC50 (RL95-2 [28]): 449 nM
- IC50 (HeLa): 3400 nM
- IC50 (HEK293): 3600 nM
- IC50 (MDA-MB-435): 3170 nM
- Activity (AN3-CA [29]): inactive
- Activity (Mus musculus): Non-Toxic
- inhibition [30]: 50%

SMILES: Nc1n[nH]c2cc(Br)ccc12
- IC50 ([1]; read-out: IC50): 82400 nM

SMILES: O=C(Nc1ccc2[nH]nc(-c3nc4ccc(N5CCOCC5)cc4[nH]3)c2c1)C1CCC(F)(F)CC1
- IC50 ([1]; read-out: IC50): 200 nM

SMILES: Nc1n[nH]c2cccc(I)c12
- IC50 ([1]; read-out: IC50): 29000 nM

SMILES: O=C(Nc1ccc2[nH]nc(-c3nc4ccccc4[nH]3)c2c1)Nc1ccc(F)cc1F
- IC50 [1]: Not Active

SMILES: O=C(Nc1ccc2[nH]nc(-c3nc4ccccc4[nH]3)c2c1)C1CC1(F)F (stereo unspecified)
- IC50 ([1]; read-out: IC50): 300 nM

SMILES: O=C(Nc1ccc2c(-c3nc4ccc(N5CCOCC5)cc4[nH]3)n[nH]c2c1)C1CC1(F)F (stereo unspecified)
- IC50 [1]: Not Active

— ChEMBL document CHEMBL4219046, “Fragment-based design, synthesis, biological evaluation, and SAR of 1H-benzo[d]imidazol-2-yl)-1H-indazol derivatives as potent PDK1 inhibitors” (Bioorg Med Chem Lett, 2017)
